The text below walks through data of ChEMBL document CHEMBL3797043 (Bioorg Med Chem Lett, 2016).

SMILES strings stand for the structures. Calls of active or inactive are those of the source. The calls are words filed in the database; no cut-off is given here. A value given as a limit tells only on which side of the number the result lay.

In test [1] the target is Pancreatic elastase (Sus scrofa) (UniProt P08419+P00772). The test is described as follows: Inhibition of porcine pancreatic elastase at 10 uM using N-Succinyl-ala-ala-ala-p-nitroanilide substrate assessed as reduction in p-nitroaniline release measured over 5 mins. In kind it is protein assay. A digest of the protocol:
(§1)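 Commercial porcine enzymes (liver esterase, pancreatic elastase) assayed in microplates. The mix held enzyme, 100 uM chromogenic substrate, 0.125 M TrisCl and 0.2 mM EDTA at pH 8.0. Each reaction was started by adding substrate. Release of p-nitrophenol (esterase) or p-nitroaniline (elastase) was followed at 400 nm, with control rates linear over at least 5 min.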

The target of the next test is T1, Liver carboxylesterase (Sus scrofa, UniProt Q29550).
T1 sequence (Q29550 whole entry): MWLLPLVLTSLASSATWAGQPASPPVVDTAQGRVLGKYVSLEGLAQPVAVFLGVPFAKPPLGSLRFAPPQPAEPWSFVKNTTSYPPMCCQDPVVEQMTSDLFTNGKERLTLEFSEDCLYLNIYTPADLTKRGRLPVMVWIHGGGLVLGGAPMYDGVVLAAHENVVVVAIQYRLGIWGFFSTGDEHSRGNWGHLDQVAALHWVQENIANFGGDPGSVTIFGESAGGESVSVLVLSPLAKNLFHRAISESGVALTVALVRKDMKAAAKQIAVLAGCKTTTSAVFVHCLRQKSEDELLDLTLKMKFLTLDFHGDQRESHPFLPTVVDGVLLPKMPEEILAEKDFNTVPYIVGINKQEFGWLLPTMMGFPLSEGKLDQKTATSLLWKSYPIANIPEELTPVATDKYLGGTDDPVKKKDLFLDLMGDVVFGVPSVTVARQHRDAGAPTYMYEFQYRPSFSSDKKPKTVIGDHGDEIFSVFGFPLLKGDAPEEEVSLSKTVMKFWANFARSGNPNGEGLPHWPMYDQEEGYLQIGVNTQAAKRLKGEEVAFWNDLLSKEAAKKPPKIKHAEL
The test is described as follows: Inhibition of porcine liver esterase using 4-nitrophenyl butyrate substrate assessed as reduction in p-nitrophenol release measured over 5 mins. A digest of the protocol:
as §1

The subject of test [2] is Mus musculus. Kind of test: Analgesic effect in ICR mouse assessed as tail flick latencies at 50 mg/kg, ip measured 10 to 60 mins post dose by tail flick test. In kind it is functional, organism-based. A digest of the protocol:
(§2)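 Male ICR mice (18–22 g), blinded observers. Compounds in DMSO stock, diluted in Ringer's solution (final DMSO <10%), given ip in 0.1 mL. Distal 2–3 cm of tail immersed in 52°C ± .5 water; withdrawal latency (s) recorded before dosing and at 10, 20, 30, 45, 60 min after. ≥6 mice per compound per dose; mean ± SEM; two-way ANOVA with Bonferroni test.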

Test [3] relates to Mus musculus. Kind of test: Analgesic effect in ICR mouse assessed as tail flick latencies at 20 to 100 mg/kg, ip measured 10 to 60 mins post dose by tail flick test. In kind it is functional, organism-based. In short, it runs like this: as §2
Test [4] deals with T2, Fatty-acid amide hydrolase 1 (Homo sapiens, UniProt O00519).
T2 sequence (O00519 whole entry): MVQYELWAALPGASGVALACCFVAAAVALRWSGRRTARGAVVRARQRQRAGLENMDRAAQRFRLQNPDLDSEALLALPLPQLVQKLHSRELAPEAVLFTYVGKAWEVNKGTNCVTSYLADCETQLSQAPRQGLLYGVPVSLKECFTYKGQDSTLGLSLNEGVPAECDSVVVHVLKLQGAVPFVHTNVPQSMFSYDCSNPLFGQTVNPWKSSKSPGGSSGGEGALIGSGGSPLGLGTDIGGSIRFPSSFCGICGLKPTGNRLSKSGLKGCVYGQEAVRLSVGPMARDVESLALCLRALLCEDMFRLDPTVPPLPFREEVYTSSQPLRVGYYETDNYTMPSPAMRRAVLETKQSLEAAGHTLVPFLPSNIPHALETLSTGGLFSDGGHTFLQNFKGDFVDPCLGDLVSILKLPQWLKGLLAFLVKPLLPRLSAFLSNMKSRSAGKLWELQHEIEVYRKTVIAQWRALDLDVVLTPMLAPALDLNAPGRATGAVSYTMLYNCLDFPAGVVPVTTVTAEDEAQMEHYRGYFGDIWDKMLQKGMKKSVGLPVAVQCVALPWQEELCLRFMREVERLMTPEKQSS
The test is described as follows: Inhibition of MBP-fused human recombinant FAAH with truncated N-terminal transmembrane domain expressed in Escherichia coli T7 using D-AMC substrate measured over 40 mins by fluorescence based assay.

Test [5] addresses T3, Fatty-acid amide hydrolase 1 (Homo sapiens) (UniProt O00519).
T3 sequence (whole entry): T2 sequence (O00519 whole entry)
Kind of test: Time dependent inhibition of MBP-fused human recombinant FAAH with truncated N-terminal transmembrane domain expressed in Escherichia coli T7 using D-AMC substrate measured over 40 mins by fluorescence based assay. Conditions: TDE = time-dependent effect. In short, it runs like this:
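MBP–FAAH (residues 34–579, E. coli) at 3 μg protein per well, 8 pM active enzyme, with 5 μM D-AMC in Tris-Cl/EDTA/0.1% BSA pH 8.0 at 37 °C; DMSO ≤1%. Reactions started with enzyme; fluorescence read at ex 351/em 430 nm over 40 min. […] Ki from IC50 = Ki(1+[S]/Km)+[Et]/2.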

For test [6], the system named is Mus musculus. Kind of test: Analgesic effect in ICR mouse assessed as tail flick latencies at 20 to 40 mg/kg, ip measured 10 to 60 mins post dose by tail flick test. Format: functional, organism-based. In short, it runs like this: as §2
Test [7] addresses T3, Fatty-acid amide hydrolase 1 (Homo sapiens). Kind of test: Inhibition of MBP-fused human recombinant FAAH with truncated N-terminal transmembrane domain expressed in Escherichia coli T7 assessed as enzyme inactivation rate constant using D-AMC substrate incubated for 2 hrs by fluorescence based assay. In short, it runs like this: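 Human FAAH residues 34–579 as an MBP fusion, expressed in E. coli T7 Express with IPTG induction, then purified by amylose affinity and S100 chromatography. Substrate D-AMC at 5 μM final in 125 mM Tris-Cl, 1 mM EDTA, 0.1% BSA, pH 8.0, 37 °C; ex 351/em 430 nm. Apparent first-order k_i' measured at several inhibitor levels and fitted for k_inact and K_i (D-AMC Km 0.52 μM).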

On to `Cc1ccccc1OC(=O)N1CCC(c2nc(C3=NOC(c4ccccc4)C3)cs2)CC1` (stereo not given), for which the inhibition entry in test [1] was “inactive”. On Liver carboxylesterase, the concentration for half-maximal inhibition (IC50) came out at 840 nM.

Consider `N#Cc1ccc(OC(=O)N2CCC(c3nc(C4=NOC(c5ccccc5)C4)cs3)CC2)cc1` (stereo not given), for which the result in the test with Mus musculus [2] was Active. Further, the Activity entry in the test on Mus musculus [3] was “Dose-dependent effect”.

With `O=C(Nc1ccccc1)N1CCC(c2nc(C3=NOC(c4ccccc4)C3)cs2)CC1` (stereo not given), the inhibition entry in test [1] is “inactive”. Further, at Liver carboxylesterase, the IC50 worked out at 5600 nM.

Turning to `O=C(Oc1ccccc1Cl)N1CCC(c2nc(C3=NOC(c4ccccc4)C3)cs2)CC1` (stereo not given), the inhibition entry in test [1] is “inactive”. At Liver carboxylesterase, the IC50 worked out at 870 nM.

Take `O=C(Oc1cccnc1)N1CCC(c2nc(C3=NOC(c4ccccc4)C3)cs2)CC1` (stereo not given): in the test with Mus musculus [2], the outcome was inactive.

As for `O=C(Oc1ccccc1)N1CCC(c2nc(C3=NOC4(CCCc5ccccc54)C3)cs2)CC1` (stereo not given), the inhibition constant Ki in test [4] was 2.73 nM. In addition, the inhibition entry in test [5] was “tde”.

Take `COc1ccc(OC(=O)N2CCC(c3nc(C4=NOC(c5ccccc5)C4)cs3)CC2)cc1` (stereo not given): the result in the test with Mus musculus [2] was inactive.

In the case of `O=C(Oc1ccc(Cl)cc1)N1CCC(c2nc(C3=NOC(c4ccccc4)C3)cs2)CC1` (stereo not given), the inhibition result in test [1] was “inactive”. For the same compound, the IC50 at Liver carboxylesterase worked out at 470 nM.

On to `O=C(Nc1cccnn1)N1CCC(c2nc(C3=NOC(c4ccccc4)C3)cs2)CC1` (stereo not given), for which the outcome with Mus musculus [2] was Active. Also, the outcome with Mus musculus [6] was inactive.

Turning to `O=C(Nc1cccnc1)N1CCC(Cc2cccc(Oc3ccc(C(F)(F)F)cn3)c2)CC1`, in test [7], the K came to 0.0033 s⁻¹.

In the case of `O=C(Nc1cnccn1)N1CCC(c2nc(C3=NOC(c4ccccc4)C3)cs2)CC1` (stereo not given), the result in the test with Mus musculus [2] was Active. Moreover, the outcome with Mus musculus [6] was inactive.

As for `O=C(Oc1ccccc1)N1CCC(c2nc(C3=NOC(c4ccccc4)C3)cs2)CC1` (stereo not given), the inhibition entry in test [1] was “inactive”. Besides, on Liver carboxylesterase, the half-inhibitory concentration (IC50) turned out to be 2400 nM. The result in the test with Mus musculus [2] was Active. Further, in the test on Mus musculus [6], the outcome was inactive.

Take `O=C(Nc1nccs1)N1CCC(c2nc(C3=NOC(c4ccccc4)C3)cs2)CC1` (stereo not given): the inhibition entry in test [1] is “inactive”. For the same compound, the concentration for half-maximal inhibition (IC50) on Liver carboxylesterase was greater than 10000 nM.
